# Source: ChEMBL document CHEMBL4190259, “Constituents of Polygala flavescens ssp. flavescens and Their Activity as Inhibitors of Human Lactate Dehydrogenase” (J Nat Prod, 2017)
# Target: L-lactate dehydrogenase A chain (Homo sapiens, UniProt P00338)
# Test: Inhibition of human liver LDH5 using pyruvate as substrate and NADH as cofactor measured after 15 mins by fluorescence assay
# In short: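 Purified human LDH isoform 5, forward reaction (pyruvate to lactate) in 100 mM phosphate buffer pH 7.4 with 200 μM pyruvate and 40 μM NADH. Seven concentrations from 500 to 0.7 μM, each in duplicate, DMSO not above 4%. NADH consumption read by fluorescence (ex 340, em 460 nm) after 15 min. Compound background fluorescence or quenching subtracted. IC50 from concentration–response curves.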
row,IC50 [µM],SMILES
1,> 500,C[C@@H]1O[C@@H](OC[C@H]2O[C@@H](Oc3c(-c4ccc(O)c(O)c4)oc4cc(O)cc(O)c4c3=O)[C@H](O[C@@H]3OC[C@](O)(CO)[C@H]3O)[C@@H](O)[C@@H]2O)[C@H](O)[C@H](O)[C@H]1O
2,> 500,O=C(OC[C@H]1O[C@@](CO)(O[C@H]2O[C@H](CO)[C@@H](O)[C@H](O[C@@H]3O[C@H](CO)[C@@H](O)[C@H](O)[C@H]3O)[C@H]2O)[C@@H](O)[C@@H]1O)c1ccccc1
3,191,COc1cc(/C=C/C(=O)OC[C@H]2O[C@H](O[C@]3(CO)O[C@H](CO)[C@@H](O)[C@@H]3OC(=O)/C=C/c3cc(OC)c(O)c(OC)c3)[C@H](O)[C@@H](O[C@@H]3O[C@H](CO)[C@@H](O)[C@H](O)[C@H]3O)[C@@H]2O)cc(OC)c1O
4,> 500,COc1cc(/C=C/C(=O)OC[C@@]2(O)CO[C@@H](O[C@H]3[C@H](Oc4c(-c5ccc(O)c(O)c5)oc5cc(O)cc(O)c5c4=O)O[C@H](CO[C@@H]4O[C@@H](C)[C@H](O)[C@@H](O)[C@H]4O)[C@@H](O)[C@@H]3O)[C@@H]2O)ccc1O
5,> 500,C[C@@H]1O[C@@H](OC[C@H]2O[C@@H](Oc3c(-c4ccc(O)c(O)c4)oc4cc(O)cc(O)c4c3=O)[C@H](O[C@@H]3OC[C@](O)(COC(=O)/C=C/c4ccc(O)cc4)[C@H]3O)[C@@H](O)[C@@H]2O)[C@H](O)[C@H](O)[C@H]1O
6,> 500,CC(=O)OC[C@H]1O[C@H](O[C@]2(CO)O[C@H](COC(=O)c3ccccc3)[C@@H](O)[C@@H]2O)[C@H](O)[C@@H](O[C@@H]2O[C@H](CO)[C@@H](O)[C@H](O)[C@H]2O)[C@@H]1O
7,90.4,COc1cc(/C=C/C(=O)OC[C@H]2O[C@H](O[C@]3(CO)O[C@H](CO)[C@@H](O)[C@@H]3OC(=O)/C=C/c3cc(OC)c(O)c(OC)c3)[C@H](O)[C@@H](O)[C@@H]2O)cc(OC)c1O
8,> 500,C[C@@H]1O[C@@H](OC[C@H]2O[C@@H](Oc3c(-c4ccc(O)c(O)c4)oc4cc(O)cc(O)c4c3=O)[C@H](O)[C@@H](O)[C@@H]2O)[C@H](O)[C@H](O)[C@H]1O [RUTIN]
9,> 500,CC(=O)O[C@@H]1[C@H](O[C@@H]2OC[C@](O)(CO)[C@H]2O)[C@@H](O[C@@H]2O[C@@H](C)[C@H](O)[C@@H](O)[C@H]2O)[C@H](OC(=O)[C@]23CCC(C)(C)C[C@H]2C2=CC[C@@H]4[C@@]5(C)C[C@H](O)[C@H](O[C@@H]6O[C@H](CO)[C@@H](O)[C@H](O)[C@H]6O)[C@@](C)(C(=O)O)[C@@H]5CC[C@@]4(C)[C@]2(C)CC3)O[C@H]1C
10,> 500,C[C@@H]1O[C@@H](OC[C@H]2O[C@@H](Oc3c(-c4ccc(O)c(O)c4)oc4cc(O)cc(O)c4c3=O)[C@H](O[C@@H]3OC[C@](O)(COC(=O)c4ccccc4)[C@H]3O)[C@@H](O)[C@@H]2O)[C@H](O)[C@H](O)[C@H]1O
11,> 500,COc1cc(/C=C/C(=O)OC[C@@]2(O)CO[C@@H](O[C@H]3[C@H](Oc4c(-c5ccc(O)c(O)c5)oc5cc(O)cc(O)c5c4=O)O[C@H](CO[C@@H]4O[C@@H](C)[C@H](O)[C@@H](O)[C@H]4O)[C@@H](O)[C@@H]3O)[C@@H]2O)cc(OC)c1O
